Test results taken from ChEMBL document CHEMBL1135770, “Synthesis and transporter binding properties of 3beta-[4'-(phenylalkyl, -phenylalkenyl, and -phenylalkynyl)phenyl]tropane-2beta-carboxylic acid methyl esters: evidence of a remote phenyl binding domain on the dopamine transporter” (J Med Chem, 2002).

How the values were obtained:
[1] = target: T1, Norepinephrine transporter (Rattus norvegicus, UniProt Q9WTR4); assay: Tested for the binding affinity towards Norepinephrine transporter in rat cerebral cortex by displacing [3H]nisoxetine radioligand; type: tissue-based
Outline: (§1)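 Competition binding with 0.5 nM [³H]nisoxetine as final radioligand concentration.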

[2] = target: T2, Sodium-dependent serotonin transporter (Rattus norvegicus, UniProt P31652); assay: Tested for the binding affinity towards Serotonin transporter in rat midbrain tissue by displacing [3H]paroxetine radioligand; type: tissue-based
Outline: (§2)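 Competition binding with 0.2 nM [³H]paroxetine as final radioligand concentration.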

[3] = target: Sodium-dependent dopamine transporter (Rattus norvegicus, UniProt P23977); assay: 50% Inhibition against dopamine transporter (DAT) in rat striatal tissue by displacing [3H]WIN-35428 radioligand; type: tissue-based, Striatum
Outline: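 Competition binding with 0.5 nM [³H]WIN35,428 as final radioligand concentration.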

[4] = target: T2, Sodium-dependent serotonin transporter; assay: 50% Inhibition against Serotonin transporter in rat midbrain tissue by displacing [3H]paroxetine radioligand; type: tissue-based; outline: as §2
[5] = target: T1, Norepinephrine transporter; assay: 50% Inhibition against Norepinephrine transporter in rat cerebral cortex by displacing [3H]nisoxetine radioligand; type: tissue-based; outline: as §1

T1 sequence (Q9WTR4 whole entry): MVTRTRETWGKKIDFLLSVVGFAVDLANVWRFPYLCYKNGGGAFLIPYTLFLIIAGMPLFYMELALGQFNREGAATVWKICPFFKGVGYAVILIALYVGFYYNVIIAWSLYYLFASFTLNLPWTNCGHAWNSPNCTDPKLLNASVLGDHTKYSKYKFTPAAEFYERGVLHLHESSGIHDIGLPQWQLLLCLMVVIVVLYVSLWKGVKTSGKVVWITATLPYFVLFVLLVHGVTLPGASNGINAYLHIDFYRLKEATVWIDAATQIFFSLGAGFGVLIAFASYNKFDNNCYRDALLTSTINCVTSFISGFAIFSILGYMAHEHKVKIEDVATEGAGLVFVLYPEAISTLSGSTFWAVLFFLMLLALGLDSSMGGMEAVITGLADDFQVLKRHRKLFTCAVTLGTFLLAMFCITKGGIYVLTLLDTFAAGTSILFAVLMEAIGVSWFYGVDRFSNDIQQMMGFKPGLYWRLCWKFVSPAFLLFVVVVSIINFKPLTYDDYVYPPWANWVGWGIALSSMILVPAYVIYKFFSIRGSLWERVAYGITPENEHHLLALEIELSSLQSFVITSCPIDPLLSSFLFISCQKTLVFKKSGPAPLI
T2 sequence (P31652 whole entry): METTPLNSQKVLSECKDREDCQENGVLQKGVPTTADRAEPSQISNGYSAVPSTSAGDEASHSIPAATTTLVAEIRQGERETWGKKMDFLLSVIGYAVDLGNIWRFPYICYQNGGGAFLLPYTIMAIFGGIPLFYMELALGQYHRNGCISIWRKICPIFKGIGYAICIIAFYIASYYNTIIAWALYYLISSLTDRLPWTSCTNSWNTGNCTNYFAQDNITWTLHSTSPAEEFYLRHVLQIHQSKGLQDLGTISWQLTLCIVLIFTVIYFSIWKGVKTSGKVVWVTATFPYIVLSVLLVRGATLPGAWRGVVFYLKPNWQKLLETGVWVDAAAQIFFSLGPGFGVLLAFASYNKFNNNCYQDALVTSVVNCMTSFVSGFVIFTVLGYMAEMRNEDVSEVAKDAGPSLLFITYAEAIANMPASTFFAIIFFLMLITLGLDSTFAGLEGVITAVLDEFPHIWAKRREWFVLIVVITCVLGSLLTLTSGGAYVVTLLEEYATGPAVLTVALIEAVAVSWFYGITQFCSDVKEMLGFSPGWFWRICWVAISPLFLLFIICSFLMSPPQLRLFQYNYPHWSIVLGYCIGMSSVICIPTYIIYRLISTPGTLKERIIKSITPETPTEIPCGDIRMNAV
Sequence of Sodium-dependent dopamine transporter (P23977 whole entry): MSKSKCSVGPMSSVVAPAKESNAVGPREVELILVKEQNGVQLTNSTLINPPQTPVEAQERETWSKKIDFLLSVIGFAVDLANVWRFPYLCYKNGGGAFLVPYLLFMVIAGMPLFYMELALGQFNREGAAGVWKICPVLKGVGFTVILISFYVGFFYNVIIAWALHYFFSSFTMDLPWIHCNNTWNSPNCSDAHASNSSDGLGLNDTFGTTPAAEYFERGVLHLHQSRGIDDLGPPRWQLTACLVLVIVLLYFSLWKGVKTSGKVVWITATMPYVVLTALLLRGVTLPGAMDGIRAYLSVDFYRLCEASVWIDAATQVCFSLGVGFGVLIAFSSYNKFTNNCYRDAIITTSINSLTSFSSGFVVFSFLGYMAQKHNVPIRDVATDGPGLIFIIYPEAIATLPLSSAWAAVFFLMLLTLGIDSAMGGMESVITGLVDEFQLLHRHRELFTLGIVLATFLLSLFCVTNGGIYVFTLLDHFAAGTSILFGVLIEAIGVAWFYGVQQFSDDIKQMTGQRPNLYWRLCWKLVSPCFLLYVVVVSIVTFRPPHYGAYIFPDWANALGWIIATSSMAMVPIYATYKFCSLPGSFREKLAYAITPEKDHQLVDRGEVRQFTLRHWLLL

SMILES | Ki [1] | Ki [2] | IC50 [3] | IC50 [4] | IC50 [5]
COC(=O)C1[C@@H](c2ccc(-c3ccccc3)cc2)CC2CC[C@H]1N2C (stereo partly specified) | 892 nM | 8.7 nM | 15.6 nM | 95.8 nM | 1480 nM
CCCc1ccc([C@H]2CC3CC[C@H](C2C(=O)OC)N3C)cc1 (stereo partly specified) | 2360 nM | 6.4 nM | 68.5 nM | 70.4 nM | 3920 nM
COC(=O)C1[C@@H](c2ccc(/C=C/Cc3ccccc3)cc2)CC2CC[C@H]1N2C (stereo partly specified) | 759 nM | 71 nM | 15.8 nM | 781 nM | 1250 nM
COC(=O)[C@@H]1C2CC[C@H](C[C@@H]1c1ccccc1)N2C | 55 nM | – | – | – | –
C#Cc1ccc([C@H]2CC3CC[C@H](C2C(=O)OC)N3C)cc1 (stereo partly specified) | 50.1 nM | 0.4 nM | 1.2 nM | 4.4 nM | 83.2 nM
CCc1ccc([C@H]2C[C@H]3CCC(C2C(=O)OC)N3C)cc1 (stereo partly specified) | 2360 nM | 2.58 nM | – | – | –
CC#Cc1ccc([C@H]2CC3CC[C@H](C2C(=O)OC)N3C)cc1 (stereo partly specified) | 494 nM | 1.43 nM | 2.37 nM | 15.7 nM | 820 nM
COC(=O)C1[C@@H](c2ccc(CCc3ccccc3)cc2)CC2CC[C@H]1N2C (stereo partly specified) | 6.5 nM | 21.3 nM | 5.14 nM | 234 nM | 10.8 nM
COC(=O)C1[C@@H](c2ccc(/C=C/c3ccccc3)cc2)CC2CC[C@H]1N2C (stereo partly specified) | 1180 nM | 30.5 nM | 3.09 nM | 335 nM | 1960 nM
COC(=O)C1[C@@H](c2ccc(Cc3ccccc3)cc2)CC2CC[C@H]1N2C (stereo partly specified) | 606 nM | 658 nM | 526 nM | 7240 nM | 6670 nM
C/C=C\c1ccc([C@H]2CC3CC[C@H](C2C(=O)OC)N3C)cc1 (stereo partly specified) | 958 nM | 1.04 nM | 5.29 nM | 11.4 nM | 1590 nM
COC(=O)C1[C@@H](c2ccc(C#CCCCc3ccccc3)cc2)CC2CC[C@H]1N2C (stereo partly specified) | 2680 nM | 122 nM | 300 nM | 1340 nM | 4450 nM
COC(=O)C1[C@@H](c2ccc(C#CCCCCO)cc2)CC2CC[C@H]1N2C (stereo partly specified) | 5720 nM | 75 nM | 57 nM | 828 nM | 9500 nM
COC(=O)C1[C@@H](c2ccc(CCCCc3ccccc3)cc2)CC2CC[C@H]1N2C (stereo partly specified) | 1390 nM | 439 nM | 228 nM | 4820 nM | 2310 nM
COC(=O)C1[C@@H](c2ccc(C#Cc3ccccc3)cc2)CC2CC[C@H]1N2C (stereo partly specified) | 209 nM | 4.3 nM | 3.7 nM | 46.8 nM | 347 nM
COC(=O)C1[C@@H](c2ccc3ccccc3c2)CC2CC[C@H]1N2C (stereo partly specified) | 12.7 nM | 0.07 nM | 0.51 nM | 0.8 nM | 21.1 nM
COC(=O)C1C(c2ccc3ccccc3c2)CC2CC[C@H]1N2C (stereo partly specified) | 42.3 nM | 1.05 nM | 1.1 nM | 11.4 nM | 70.2 nM
C=Cc1ccc([C@H]2CC3CC[C@H](C2C(=O)OC)N3C)cc1 (stereo partly specified) | 47 nM | 0.86 nM | 1.24 nM | 9.5 nM | 78 nM
COC(=O)C1[C@@H](c2ccc(C#CCc3ccccc3)cc2)CC2CC[C@H]1N2C (stereo partly specified) | 16.5 nM | 1.19 nM | 1.82 nM | 13.1 nM | 27.4 nM
COC(=O)C1C2CC[C@H](C[C@H]1c1ccc(C)cc1)N2C (stereo partly specified) | 36 nM | – | – | – | 60 nM
COC(=O)C1[C@@H](c2ccc(/C=C\c3ccccc3)cc2)CC2CC[C@H]1N2C (stereo partly specified) | – | – | 11.7 nM | – | –
COC(=O)C1[C@@H](c2ccc(CCCc3ccccc3)cc2)CC2CC[C@H]1N2C (stereo partly specified) | 8500 nM | 113 nM | 351 nM | 1240 nM | 14200 nM
COC(=O)C1[C@@H](c2ccc(C#CCCc3ccccc3)cc2)CC2CC[C@H]1N2C (stereo partly specified) | 885 nM | 198 nM | 6.28 nM | 2180 nM | 1470 nM
COC(=O)C1=C(c2ccc3ccccc3c2)CC2CCC1N2C (stereo unspecified) | 224 nM | 31.4 nM | 5.17 nM | 345 nM | 372 nM
C=C(c1ccccc1)c1ccc([C@H]2CC3CC[C@H](C2C(=O)OC)N3C)cc1 (stereo partly specified) | 4260 nM | 246 nM | 474 nM | 2710 nM | 7060 nM
